Experimental data pooled from the literature.
Compare with care: the assays were run in different laboratories.
Cell line: K562

| Structure (SMILES) | observed | action | method | time | notes | IC50 [nM] |
| --- | --- | --- | --- | --- | --- | --- |
| O=C1NC(=NCc2cccs2)S/C1=C\c1ccc2ncccc2c1 | cell growth or viability | – | – | – | – | > 10000 |
| CN1c2ccccc2C(=O)N2[C@H](C(=O)Nc3ccc(C(=O)Nc4ccccc4N)cc3)Cc3c([nH]c4ccccc34)[C@@H]12 | cell growth or viability | – | – | – | – | 1900 |
| CC(=O)O[C@@H]1OC=C2[C@@H](OC(C)=O)C[C@H]3[C@]4(C)CC[C@H]5C(C)(C)CCC[C@]5(C)[C@H]4C[C@@H](O)[C@]3(C)[C@H]21 | NF-κB activity | inhibitor | luciferase | – | TNF-stimulated | 6000 |
| CC(C)(C)SCCCC1=CC2C=CC=CC1C2C1CCCCC1=O (centres unmarked) | cell growth or viability | – | flow cytometry | – | – | 28 |
| C[C@H](O)C(=O)CCCCCCC(=O)Nc1cccc(-c2cn(-c3ccccc3)nn2)c1 | cell growth or viability | – | thymidine uptake | – | – | 7120 |
| CCCON(Cc1ccc(C(=O)NO)cc1)C(=O)Nc1ccccc1 | cell growth or viability | – | ATP luminescence | 72 h | – | 1770 |
| CC[C@@H](C)[C@H](N)C(=O)N1Cc2ccccc2C1 | cell growth or viability | – | ATP luminescence | – | – | > 60000 |
| COc1ccc(/C=C\c2cc(OC)c(OC)c(OC)c2)cc1O | cell growth or viability | – | – | – | – | 5 |
| CCCCN(Cc1ccc(C(=O)NO)cc1)C(=O)Nc1ccccc1 | cell growth or viability | – | ATP luminescence | 72 h | – | 2260 |
| O=C1CCCCC1C1C2C=CC=CC1/C(=C/Cc1ccccc1)C2 (centres unmarked) | cell growth or viability | – | flow cytometry | – | – | 38 |
| C#CCSc1nc(Sc2nnnn2-c2ccccc2)c2nnn(Cc3ccc(OC)cc3)c2n1 | cell growth or viability | – | MTS | 6 days | – | 7240 |
| O=C1CCCCC1C1C2C=CC=CC1C(CCCCOC1CCCCO1)=C2 (centres unmarked) | cell growth or viability | – | flow cytometry | – | – | 27 |
| c1ccc(-c2n[nH]cc2-c2ccnc(-c3ccc(OCCn4ccnc4)cc3)c2)nc1 | cell growth or viability | – | XTT | 72 h | – | 20000 |
| CCCCC1=CC2C=CC=CC1C2C1CCCCC1=O (centres unmarked) | cell growth or viability | – | flow cytometry | – | – | 29 |
| COc1cc(C=NNc2ncnc3c2cnn3-c2ccccc2)ccc1O | cell growth or viability | – | XTT | 72 h | – | 3240 |
| CC(=O)OCCC1=CC2C=CC=CC1C2C1CCCCC1=O (centres unmarked) | cell growth or viability | – | flow cytometry | – | – | 39 |
| COc1cc(Nc2nccc(-c3cnn4nc(OC)ccc34)n2)cc(C(F)(F)F)c1 | cell growth or viability | – | ATP luminescence | – | – | 260 |
